Compound activity (PubChem BioAssay)
S1P4 ag: S1P4 receptor agonists, primary screen, cell-based; Sphingosine 1-phosphate receptor 4 (Homo sapiens), O95977; S1P4-expressing cell line, agonist reporter assay; 0.35% of 220,000 active; activation, % at 4.98 µM; in the data active = activation above about 11%
S1P3 antag: S1P3 receptor antagonists, primary screen, cell-based | inhibition, % at 4.98 µM | Sphingosine 1-phosphate receptor 3 (Homo sapiens), Q99500 | 0.27% of 170,000 active | AID 485, 2006 | CHO S1P3 NFAT-BLA reporter, FRET fluorescence, antagonist mode;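 active = inhibition above the plate cutoff, the mean inhibition of test wells on that plate plus 3 SD, cut at about 28% in these data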;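 also: cells challenged with S1P at its EC80 of 0.8 µM; blue over green emission ratio from cleaved BLA substrate after 4 h stimulation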
MDM2 E3 inh: MDM2-luciferase reporter signal enhancers, primary screen, MDM2 E3 ligase inhibitor project, cell-based, luminescence, 1536-well; cell-based MDM2 ubiquitination luciferase reporter, 2 h; 0 = plate control, 100 = twice control, blank-subtracted; signal enhancement, % at 5 µM; 0.11% of 210,000 active; E3 ubiquitin-protein ligase Mdm2 (Homo sapiens), Q00987;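 active = signal enhancement of 30% or more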;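 also: luminescence tracks abundance of the self-degrading MDM2-luciferase fusion protein; higher signal means inhibition of MDM2 E3 ligase activity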
Target sequence (Q00987 whole entry, looked up, the tested form may be a part): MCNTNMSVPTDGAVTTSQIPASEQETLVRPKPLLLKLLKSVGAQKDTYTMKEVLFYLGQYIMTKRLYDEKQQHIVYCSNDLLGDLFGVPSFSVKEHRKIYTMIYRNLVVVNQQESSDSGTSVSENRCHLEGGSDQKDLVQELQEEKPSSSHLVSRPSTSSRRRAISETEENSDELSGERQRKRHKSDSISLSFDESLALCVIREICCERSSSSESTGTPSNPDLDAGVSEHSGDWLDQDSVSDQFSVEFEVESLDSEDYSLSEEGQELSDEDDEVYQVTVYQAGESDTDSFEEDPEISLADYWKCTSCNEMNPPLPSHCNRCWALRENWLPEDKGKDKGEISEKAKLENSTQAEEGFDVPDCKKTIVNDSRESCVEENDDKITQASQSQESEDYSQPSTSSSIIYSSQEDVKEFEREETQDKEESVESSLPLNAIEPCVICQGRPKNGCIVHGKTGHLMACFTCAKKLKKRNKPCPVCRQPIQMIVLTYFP
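Assay system: stable mammalian line carrying autodegrading MDM2–luciferase fusion reporter; Input: 2000 cells in each well; Compound dosing: single-point 5 µM; Schedule: 2 h compound exposure at 37 °C; Signal: SteadyLite luciferase luminescence after 15 min room-temperature reagent incubation; Evaluation: % luminescence enhancement versus blank-corrected plate control mean; Benchmarks: plate controls and plate blanks.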
S1P4 antagonist: S1P4 receptor antagonists, primary screen, cell-based; 0.26% of 220,000 active; AID 1510, 2009; S1P4-expressing cells, antagonist mode, reporter read-out; Sphingosine 1-phosphate receptor 4 (Homo sapiens), O95977; inhibition, % at 4.98 µM; in the data active = inhibition above about 29%
L major viab: Leishmania major promastigote growth inhibition, primary screen; Leishmania major promastigotes, resazurin fluorescence viability; inhibition, % at 10 µM; 9% of 200,000 active; AID 1063, 2008; in the data active = inhibition above about 50%;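 also: promastigotes grown with compound for 44 hours at 28 °C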
Large screens that a line does not name were inactive. This excerpt belongs to a sample that is enriched for hits.

CCn1c(C)c(C(=O)O)c2cc(OC)ccc21	none
COc1ccc(CN2CCN(C(=O)COc3cccc(C)c3)CC2)c(OC)c1	L major viab 62
COc1ccc(C[C@@H]2c3cc(O)c(OC)cc3CCN2C)cc1O	none (no result: MDM2 E3 inh)
CCN1C(=O)C(=Cc2ccc(C)s2)C(=O)N(CC)C1=S	L major viab 84
CCN(CCNc1ccc([N+](=O)[O-])c2cccnc12)S(=O)(=O)c1ccc(Cl)cc1	L major viab 89 (no result: S1P3 antag)
O=C(Cc1ccccc1)N1CCN(Cc2ccc([N+](=O)[O-])cc2)CC1	none
CCCCc1ncc(CN2CCCC(C(=O)c3ccc(SC)cc3)C2)[nH]1 (stereo not drawn)	none
Cc1cccc(-n2c(/C=C/c3ccc([N+](=O)[O-])o3)nc3ccccc3c2=O)c1	L major viab 88
c1ccc(-c2cc(-c3ccccc3)[n+](-c3ccccc3)c(-c3ccccc3)c2)cc1	none (no result: L major viab)
N#CCN1CCN(c2ccc(C(F)(F)F)cc2)CC1	none
O=C(CSC1c2ccccc2-c2ccccc21)N/N=C/c1ccc(C(=O)O)cc1	none
O=P(C(c1ccc2c(c1)OCO2)N1CCOCC1)(N1CCOCC1)N1CCOCC1 (stereo not drawn)	none
COc1ccc(C(O)c2cc(OC)ccc2OP(=O)(N(C)C)N(C)C)cc1 (stereo not drawn)	none
CC(C)CCNC(=O)c1cc(C(=O)c2cc(Br)ccc2O)cn(CCC(C)C)c1=O	L major viab 83
O=c1c2ccccc2nc(/C=C/c2ccc([N+](=O)[O-])o2)n1-c1ccc(O)cc1	L major viab 99
CN1C2CCC1/C(=C/c1ccccn1)C(=O)/C2=C\c1ccccn1	L major viab 100
CC(=O)N1CCCSC1=Nc1ccccc1	L major viab 70
CC#CP(=O)(OC)C(O)(CF)c1ccccc1 (stereo not drawn)	none
O=Cc1c(C(=O)O)n(Cc2ccc(Cl)cc2)c2ccccc12	none
O=C(CSC1c2ccccc2-c2ccccc21)N/N=C/c1ccccc1O	L major viab 100 (no result: S1P3 antag)
Cc1cc(C)cc(NC2=NCCCS2)c1	none
CCOc1ccccc1N=C1SCCCN1C	none
c1ccc2c(CCNCc3ccc4c(c3)OCO4)c[nH]c2c1	L major viab 77
COc1ccc(C2SCC(=O)Nc3c2c(C)nn3C2CCOC(C)(C)C2)cc1 (stereo not drawn)	none (no result: S1P3 antag)
CCCCCCOc1ccc(CN2CCN(C)CC2)cc1	L major viab 100
O=c1[nH]c(O)c(C=Nc2ccccc2Oc2ccccc2)c(=O)[nH]1	none (no result: L major viab)
O=C1NC(=O)C(CCc2ccncc2)(CCc2ccncc2)C(=O)N1CCc1ccccc1	none
CC(=O)OC1N=C(c2ccccc2)c2cc(C)ccc2NC1=O (stereo not drawn)	L major viab 75 (no result: S1P3 antag)
CN(C)c1ccc(-[n+]2c(-c3ccccc3)cc(-c3ccccc3)cc2-c2ccccc2)cc1	L major viab 100
Cc1c2ccncc2c(C)c2c1[nH]c1ccccc12	L major viab 100 (no result: MDM2 E3 inh)
CC(C)CN1CCN(Cc2cccc3c2OCO3)CC1CCO (stereo not drawn)	none
COc1ccc(NC(=O)c2cc([N+](=O)[O-])ccc2N2CCNCC2)cc1	none
CC1CCCN(C(=O)c2ccc(N3CC4CC(C3)c3cccc(=O)n3C4)c([N+](=O)[O-])c2)C1 (stereo not drawn)	none
C=CCN1C(=O)/C(=C/c2cc(C)n(-c3ccccn3)c2C)C(=O)NC1=S	L major viab 96
O=C1NC(=S)N(c2ccccc2F)C(=O)/C1=C\c1cccs1	none
CN1CCN(c2cc(N3CCCC3)c([N+](=O)[O-])cc2F)CC1	L major viab 99 (no result: S1P3 antag)
O=C(c1ccc(Cl)cc1)C1CCCN(Cc2cccc3cnccc23)C1 (stereo not drawn)	L major viab 99
NCCNc1ccc([N+](=O)[O-])c2cccnc12	none
Cc1c(C(=O)C(=O)N2CCC3(CC2)OCCO3)c2ccccc2n1C	none
O=[N+]([O-])c1ccc(NCCCN2CCOCC2)c2ncccc12	L major viab 87
Cc1c(N=Nc2c(O)n(C)c(=O)n(C)c2=O)c(=O)n(-c2ccccc2)n1C	none
C#CCN1CCN(c2ccc(F)cc2)CC1	none
CCCCCc1nc2ccccc2c(=O)n1-c1ccccc1[N+](=O)[O-]	L major viab 51
Clc1ccc(CNC2CN3CCC2CC3)cc1 (stereo not drawn)	L major viab 92
c1cc2c(cc1CCNC1C3CC4CC(C3)CC1C4)OCO2 (stereo not drawn)	L major viab 86 (no result: S1P3 antag)
CN1CCC(N(C)c2nc(-c3ccc([N+](=O)[O-])cc3)nc3ccccc23)CC1	L major viab 100 (no result: S1P3 antag)
Fc1ccc(C(OCCN2CCCC2)c2ccc(F)cc2)cc1	L major viab 90
COc1cc(C2SCC(=O)Nc3c2c(C)nn3-c2ccccc2)cc(OC)c1OC (stereo not drawn)	L major viab 91 (no result: S1P3 antag)
Cc1cc(/C=C2/C(=O)NC(=O)N(C)C2=O)c(C)n1-c1ccccc1	none
CCN(CCNc1ccc([N+](=O)[O-])c2cccnc12)S(=O)(=O)c1ccccc1	none
Cc1ccc(C(C)C)c(OCC(=O)N2CCN(Cc3nc4cc([N+](=O)[O-])ccc4n3C)CC2)c1	L major viab 97
Cc1ccc(NP(=O)(Nc2ccc(C)cc2)Oc2ccccc2)cc1	none
O=C(c1cccc(Cl)c1)C1CCCN(Cc2ccon2)C1 (stereo not drawn)	none
CNCC1(c2ccccc2)CCCC1	none (no result: S1P3 antag)
O=C1NC(=O)N(c2cccc(Br)c2)C(=O)/C1=C/c1ccsc1	none
COc1cc2c3cc1Oc1cc(ccc1O)C[C@@H]1c4c(cc(OC)c(O)c4Oc4ccc(cc4)C[C@H]3N(C)CC2)CCN1C	L major viab 100 (no result: MDM2 E3 inh)
CCCCCc1nc2c(c(=O)c3ccccc3n2C)c(=O)n1C1CCCCCC1	L major viab 99
Cc1ccc2c(c1)C1CN(C)CCC1N2C(=O)COc1ccc(S(=O)(=O)N2CCOCC2)cc1 (stereo not drawn)	S1P3 antag 76
O=C(COc1ccc2ccccc2c1)N1CCN(C2CCN(Cc3ccccc3)CC2)CC1	L major viab 92 (no result: S1P3 antag)
Cc1nn(-c2ccccc2)c2c1C(c1ccc3c(c1)OCO3)SCC(=O)N2 (stereo not drawn)	L major viab 99
CC(=NCCC(c1ccccc1)c1ccccc1)c1c(O)n(C)c(=O)n(C)c1=O	none
Cc1cc(C)cc(N2C(=O)NC(=O)/C(=C\c3cc(C)n(C)c3C)C2=O)c1	none
